Data published in ChEMBL document CHEMBL2029225, “Synthesis of marine-derived 3-alkylpyridinium alkaloids with potent antiprotozoal activity” (ACS Med Chem Lett, 2011).
The source made the active and inactive calls. The calls are words filed in the database; no cut-off is given here.

Key:
[1] = test system: Trypanosoma brucei brucei; test: Antitrypanosomal activity against Trypanosoma brucei brucei 427 at 0.1 uM after 72 hrs by hemocytometry; assay type: functional, organism-based
Outline: (§1)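 Reversibility test: bloodstream-form T. brucei cultures seeded at 2 × 10⁴ cells, compound added at t = 0 h. Compound was washed out after 24 h or 48 h, or left in. Growth was monitored over 72 h against drug-free controls.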

[2] = test system: Trypanosoma brucei brucei; test: Antitrypanosomal activity against bloodstream form of Trypanosoma brucei brucei 427 (BS221) after 72 hrs by alamar blue assay; assay type: functional, organism-based
[3] = test system: Trypanosoma brucei brucei; test: Antitrypanosomal activity against TbAt1-deficient bloodstraem form of Trypanosoma brucei brucei 427 (BS221) after 72 hrs by alamar blue assay; assay type: functional, organism-based
[4] = test system: Trypanosoma brucei brucei; test: Antitrypanosomal activity against TbAt1-deficient bloodstraem form Trypanosoma brucei brucei B48 after 72 hrs by alamar blue assay; assay type: functional, organism-based; conditions: B48, 72 h
[5] = test system: Leishmania major; test: Antileishmanial activity against promastigotes of Leishmania major Friedlin after 72 hrs by alamar blue assay; assay type: functional, organism-based
[6] = test system: Leishmania mexicana; test: Antileishmanial activity against amastigotes of Leishmania mexicana MNYC/BZ/62/M379 after 72 hrs by alamar blue assay; assay type: functional, organism-based; conditions: MNYC/BZ/62/M379, 72 h
[7] = test system: Plasmodium falciparum; test: Antiplasmodial activity against Plasmodium falciparum 3D7 assessed as inhibition of [3H]hypoxanthine incorporation after 18 hrs by liquid scintillation counting; assay type: functional, organism-based
[8] = test system: HEK-293T; test: Cytotoxicity against human HEK293T cells after 72 hrs by alamar blue assay; assay type: cell-based
[9] = Selectivity ratio of EC50 for human HEK293 cells to EC50 for bloodstream form of Trypanosoma brucei brucei 427 (BS221); assay type: ADME, cell-based; conditions: read-out: Ratio EC50
[10] = Selectivity ratio of EC50 for human HEK293 cells to EC50 for TbAt1-deficient bloodstraem form of Trypanosoma brucei brucei 427 (BS221); assay type: ADME, cell-based; conditions: read-out: Ratio EC50
[11] = test system: Trypanosoma brucei brucei; test: Antitrypanosomal activity against bloodstream form of Trypanosoma brucei brucei 427 (BS221) assessed as increased propidium iodide uptake at 50 to 100 uM after 30 mins by real-time cell lysis assay; assay type: functional, organism-based
Outline: (§2)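 Real-time lysis assay with bloodstream-form T. brucei: propidium iodide in the medium fluoresces only on binding DNA/RNA in membrane-compromised cells. Fluorescence was followed for up to 8 h across a range of concentrations. The read-out was the time to reach 80% lysis versus concentration.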

[12] = test system: Trypanosoma brucei brucei; test: Antitrypanosomal activity against bloodstream form of Trypanosoma brucei brucei 427 (BS221) assessed as increased propidium iodide uptake at >/=100 times EC50 after 8 hrs by real-time cell lysis assay; assay type: functional, organism-based; outline: as §2
[13] = test system: Trypanosoma brucei brucei; test: Antitrypanosomal activity against bloodstream form of Trypanosoma brucei brucei s427 assessed as cell cylce arrest at 0.3 uM after 24 hrs by flow cytometry; assay type: functional, organism-based
Outline: (§3)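 Bloodstream-form T. brucei cultures were exposed to compound for up to 48 h, with duplicate samples taken at 24 and 48 h. Lysis sample: PI added directly for 10 min. DNA-content sample: fixed in 70% methanol or permeabilized with digitonin, RNase-treated, then PI-stained. 10000 cells were counted per panel by flow cytometry, and the experiment was run three times.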

[14] = test system: Trypanosoma brucei brucei; test: Antitrypanosomal activity against bloodstream form of Trypanosoma brucei brucei s427 assessed as increase in propidium iodide uptake at 0.3 uM after 48 hrs by flow cytometry; assay type: functional, organism-based; outline: as §3
[15] = test system: Trypanosoma brucei brucei; test: Antitrypanosomal activity against bloodstream form of Trypanosoma brucei brucei s427 assessed as DNA fragmentation at 0.3 uM after 48 hrs by flow cytometry; assay type: functional, organism-based; outline: as §3
[16] = test system: Trypanosoma brucei brucei; test: Antitrypanosomal activity against digitonin permeabilized bloodstream form of Trypanosoma brucei brucei s427 assessed as increase in propidium iodide uptake at 1 uM at 24 hrs by flow cytometry; assay type: functional, organism-based; outline: as §3
[17] = test system: Trypanosoma brucei brucei; test: Antitrypanosomal activity against digitonin permeabilized bloodstream form of Trypanosoma brucei brucei s427 assessed as DNA fragmentation at 1 uM at 24 hrs by flow cytometry; assay type: functional, organism-based; outline: as §3
[18] = test system: Trypanosoma brucei brucei; test: Antitrypanosomal activity against digitonin permeabilized bloodstream form of Trypanosoma brucei brucei s427 assessed as decrease in 2C/4C DNA content by DAPI staining-based fluorescent microscopy; assay type: functional, organism-based
[19] = test system: Trypanosoma brucei brucei; test: Antitrypanosomal activity against Trypanosoma brucei brucei 427 at 10 uM after 24 hrs by hemocytometry; assay type: functional, organism-based; outline: as §1
[20] = test system: Trypanosoma brucei brucei; test: Antitrypanosomal activity against Trypanosoma brucei brucei 427 at 1 uM after 24 hrs by hemocytometry; assay type: functional, organism-based; outline: as §1
[21] = Selectivity ratio of EC50 for human HEK293 cells to EC50 for Leishmania major Friedlin; assay type: ADME, cell-based; conditions: read-out: Ratio EC50
[22] = Selectivity ratio of EC50 for human HEK293 cells to EC50 for Leishmania mexicana MNYC/BZ/62/M379; assay type: ADME, cell-based; conditions: read-out: Ratio EC50
[23] = test system: Trypanosoma brucei brucei; test: Antitrypanosomal activity against bloodstream form of Trypanosoma brucei brucei s427 assessed as increase in propidium iodide uptake at 0.3 to 1 uM up to 48 hrs by flow cytometry; assay type: functional, organism-based; outline: as §3
[24] = test system: Trypanosoma brucei brucei; test: Antitrypanosomal activity against bloodstream form of Trypanosoma brucei brucei s427 assessed as DNA fragmentation at 0.3 to 1 uM up to 48 hrs by flow cytometry; assay type: functional, organism-based; outline: as §3
[25] = test system: Trypanosoma brucei brucei; test: Antitrypanosomal activity against digitonin permeabilized bloodstream form of Trypanosoma brucei brucei s427 assessed as DNA fragmentation at 0.3 to 1 uM up to 48 hrs by flow cytometry; assay type: functional, organism-based; outline: as §3
[26] = test system: Trypanosoma brucei brucei; test: Antitrypanosomal activity against digitonin permeabilized bloodstream form of Trypanosoma brucei brucei s427 assessed as increase in propidium iodide uptake at 0.3 to 1 uM up to 48 hrs by flow cytometry; assay type: functional, organism-based; outline: as §3
[27] = test system: Trypanosoma brucei brucei; test: Antitrypanosomal activity against bloodstream form of Trypanosoma brucei brucei 427 (BS221) assessed as increased propidium iodide uptake at 10 to 50 times EC50 after by real-time cell lysis assay; assay type: functional, organism-based; outline: as §2
[28] = test system: Trypanosoma brucei brucei; test: Antitrypanosomal activity against bloodstream form of Trypanosoma brucei brucei 427 (BS221) assessed as increased propidium iodide uptake at 780 nM after 3 hrs by real-time cell lysis assay; assay type: functional, organism-based; outline: as §2
[29] = test system: Trypanosoma brucei brucei; test: Antitrypanosomal activity against Trypanosoma brucei brucei 427 at 1 uM after 48 hrs by hemocytometry; assay type: functional, organism-based; outline: as §1
[30] = Selectivity ratio of EC50 for human HEK293 cells to EC50 for Plasmodium falciparum 3D7; assay type: ADME, cell-based; conditions: read-out: Ratio EC50

| SMILES | EC50 [2] | EC50 [3] | EC50 [4] | EC50 [5] | EC50 [6] | EC50 [7] | EC50 [8] | Activity [11] | Activity [12] | also measured |
| --- | --- | --- | --- | --- | --- | --- | --- | --- | --- | --- |
| CCCC[n+]1cccc(CCCCCCCCCCCCCI)c1 | 14 nM | 63 nM | 34 nM | 360 nM | 290 nM | 310 nM | 26000 nM | Active | Active | Activity [1]: inactive; selectivity ratio [9]: > 1000; selectivity ratio [10]: > 1000; Activity [13]: inactive; Activity [14]: Active; Activity [15]: Active; Activity [16]: Active; Activity [17]: inactive; Activity [18]: inactive; Activity [19]: Active; Activity [20]: Active |
| N=C(N)c1ccc(/N=N/Nc2ccc(C(=N)N)cc2)cc1 [DIMINAZEN ACETURATE] | 260 nM | 7900 nM |  |  | 24000 nM |  |  |  |  |  |
| C[n+]1cccc(CCCCCCCCCCCCCO)c1 | 2300 nM | 2300 nM | 2700 nM | 2700 nM | 4800 nM | 1500 nM | 183000 nM | Active |  |  |
| C[n+]1cccc(CCCCCCCCCCCCCI)c1 | 86 nM | 180 nM | 110 nM | 310 nM | 280 nM | 260 nM | 47000 nM | Active | Active | selectivity ratio [9]: 540; selectivity ratio [10]: 540; selectivity ratio [21]: 149; selectivity ratio [22]: 149; Activity [23]: inactive; Activity [24]: inactive; Activity [25]: inactive; Activity [26]: inactive; Activity [18]: inactive; Activity [19]: Active |
| OCCCCCCCCCCCCCc1ccc[n+](CCCCCCCCCCCCCc2ccc[n+](CCCCCCCCCCCCCc3ccc[n+](CCCCCCCCCCCCCc4cccnc4)c3)c2)c1 | 310 nM | 410 nM | 330 nM | 1100 nM | 230 nM | 160 nM | 11000 nM | Active |  | Activity [27]: Active |
| CCCC[n+]1cccc(CCCCCCCCCCCCCO)c1 | 160 nM | 260 nM | 200 nM | 330 nM | 1700 nM | 510 nM | 48000 nM | Active | Active | selectivity ratio [9]: 299; selectivity ratio [10]: 299; selectivity ratio [21]: 145; selectivity ratio [22]: 145; Activity [23]: inactive; Activity [24]: inactive; Activity [25]: inactive; Activity [26]: inactive; Activity [18]: inactive; Activity [19]: Active |
| CCN(CC)CCCC(C)Nc1ccnc2cc(Cl)ccc12 (stereo not given) [CHLOROQUINE] |  |  |  |  |  | 0.67 nM |  |  |  |  |
| OCCCCCCCCCCCCCc1ccc[n+](CCCCCCCCCCCCCc2cccnc2)c1 | 400 nM | 620 nM | 300 nM | 1600 nM | 340 nM | 140 nM | 25000 nM | Active |  | Activity [28]: Active |
| COc1ccc(C[n+]2cccc(CCCCCCCCCCCCCO)c2)cc1 | 49 nM | 84 nM | 62 nM | 320 nM | 650 nM | 240 nM | 21000 nM | Active | Active | Activity [29]: Active; Activity [1]: inactive; selectivity ratio [9]: 437; selectivity ratio [10]: 437; Activity [23]: inactive; Activity [24]: inactive; Activity [25]: inactive; Activity [26]: inactive; Activity [18]: inactive; Activity [19]: Active |
| COc1ccc(C[n+]2cccc(CCCCCCCCCCCCCI)c2)cc1 | 190 nM | 480 nM | 200 nM | 1000 nM | 400 nM | 220 nM | 41000 nM | Active | Active |  |
| c1cc2c[n+](c1)CCCCCCCCCCCCCc1ccc[n+](c1)CCCCCCCCCCCCCc1ccc[n+](c1)CCCCCCCCCCCCCc1ccc[n+](c1)CCCCCCCCCCCCC2 | 560 nM | 660 nM | 420 nM | 640 nM | 1100 nM | 190 nM | 14000 nM | Active |  | Activity [27]: Active |
| OCCCCCCCCCCCCCc1ccc[n+](CCCCCCCCCCCCCc2ccc[n+](CCCCCCCCCCCCCc3cccnc3)c2)c1 | 220 nM | 270 nM | 250 nM | 850 nM | 190 nM | 68 nM | 16000 nM | Active |  | selectivity ratio [30]: 237; Activity [27]: Active |
| c1cc2c[n+](c1)CCCCCCCCCCCCCc1ccc[n+](c1)CCCCCCCCCCCCCc1ccc[n+](c1)CCCCCCCCCCCCC2 [VISCOSAMINE] | 410 nM | 490 nM | 280 nM | 720 nM | 810 nM | 53 nM | 26000 nM | Active |  | selectivity ratio [30]: 493; Activity [27]: Active |
| NCCS[As](SCCN)c1ccc(Nc2nc(N)nc(N)n2)cc1 | 3.9 nM | 7.8 nM | 210 nM |  |  |  |  |  |  |  |
| N=C(N)c1ccc(OCCCCCOc2ccc(C(=N)N)cc2)cc1 [PENTAMIDINE] | 1.4 nM | 3.2 nM | 66 nM | 4300 nM | 8800 nM |  |  |  |  |  |
| OCCCCCCCCCCCCCc1cccnc1 | 16000 nM | 34000 nM | 35000 nM | > 50000 nM | > 50000 nM | 7500 nM | 204000 nM |  |  |  |
